S100A4 MyoIIA – inhibitors of human S100A4 binding to myosin IIA peptide; AID 652163; P26447; actives 0.14% (n = 360,000); inhibition, % at 10.7 µM; S100A4/TAMRA-MyoIIA peptide fluorescence polarization;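 active = mean inhibition of at least 70% across replicates, with every replicate also reaching that level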
Target sequence (P26447 whole entry, looked up): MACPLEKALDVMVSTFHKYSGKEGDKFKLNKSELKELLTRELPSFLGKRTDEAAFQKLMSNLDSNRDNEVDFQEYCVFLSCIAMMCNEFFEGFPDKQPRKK
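Test system: S100A4 monomer protein; Medium: HEPES pH 7.2 with CaCl2, KCl, NaCl, DTT, Triton; Probe or stimulus: TAMRA-labelled myosin IIA heavy-chain peptide probe, 5 nM; Doses: one dose per compound; Times: polarization read 5 min after assay mix addition, stable 5–60 min; Benchmarks: neutral control DMSO, positive control TFP.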
SIRT5 inh – inhibitors of human sirtuin-5 desuccinylase; Q9NXA8; Purified SirT5, succinyl-peptide AMC, trypsin-coupled fluorescence; inhibition, % at 15 µM; actives 1.1% (n = 330,000); in the data active = inhibition above about 15%
Target sequence (Q9NXA8 whole entry, looked up): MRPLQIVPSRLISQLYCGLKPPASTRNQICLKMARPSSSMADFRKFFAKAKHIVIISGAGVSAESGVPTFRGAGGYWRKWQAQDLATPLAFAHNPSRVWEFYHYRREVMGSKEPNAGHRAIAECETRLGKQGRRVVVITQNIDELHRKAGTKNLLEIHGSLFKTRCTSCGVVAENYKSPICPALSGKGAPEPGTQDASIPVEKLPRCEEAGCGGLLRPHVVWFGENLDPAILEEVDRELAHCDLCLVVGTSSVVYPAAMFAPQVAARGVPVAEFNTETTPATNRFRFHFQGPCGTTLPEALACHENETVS
rRNA inh HTS – inhibits bacterial ribosomal RNA function over humanized ribosomes; E. coli WT GFP vs humanized-ribosome RFP mutants, fluorescence, 24 h; stronger effect = lower value; DMSO median 0, no signal -100; GFP signal change (wild-type ribosome), % (test concentration not listed); actives 1.6% (n = 350,000); AID 720706;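 active = significant combined selectivity score with lowered wild-type GFP, culture density cut under 30%, mutant RFP and density less affected; inactive = any of these conditions unmet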
Cneo AK release – causes C. neoformans cell lysis | lysis activity, % at 15 µM | actives 0.2% (n = 360,000) | adenylate kinase release luminescence, 4 h; normalised: neutral wells 0, clomiphene wells 100;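 active = mean lysis activity across replicates of at least 80%, whatever share of replicates individually reach that level; inactive = mean lysis activity below 80%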
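Signal: Adenylate kinase release luminescence | Assay system: Log-phase Cryptococcus neoformans yeast cells | Input: Cells at 5 × 10^6 per mL | Buffer or medium: Fresh YPD growth medium | Compound: Single dose | Schedule: Static 4 h at 37 °C with compound, 1 h detection | Controls: Clomiphene | Read-out: Luminescence rise reflecting yeast cell lysis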
PGC1a acetyl inh – PGC1a acetylation modulation, inhibitor mode. U2OS PGC1a acetylation, AlphaScreen anti-acetyl-lysine; with virally co-expressed GCN5 acetyltransferase. inhibition, % at 15.6 µM. actives 0.17% (n = 350,000). AID 651687;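 active = every replicate shows inhibition of at least 40%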;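 also: 0% = neutral control wells and 100% = positive control wells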
C2C12 statin – protects C2C12 myotubes from simvastatin toxicity; AID 602340; rescue of ATP level, % at 7.49 µM; ATP luminescence, 48 h; scaled: DMSO 0, geranylgeraniol control 100; actives 0.78% (n = 330,000);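 active = mean ATP rescue above about 67%, or every replicate alone reaching that limit, limit read from the data, passing the limit was not always enough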;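 also: myotubes were challenged with 10 µM simvastatin during compound exposure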
Active calls of the source: *; · = no result shown. Compounds with a hit are over-represented: about 3% of the library has one in this group of screens.

SMILES | S100A4 MyoIIA | SIRT5 inh | rRNA inh HTS | Cneo AK release | PGC1a acetyl inh | C2C12 statin
COC(=O)c1sccc1NC(=O)CC1C(=O)NCCN1C(=O)Nc1cc(Cl)ccc1OC (stereo not drawn) | -2.4 | 0.5 | -22.4* | 0.1 | 13.3 | ·
Nc1ccccc1Sc1nc2ccccc2[nH]1 | 2.2 | 0.2 | · | · | · | ·
CCCCC(=O)Nc1ccc(NC(=O)c2cc(OC)c(OC)c(OC)c2)cn1 | · | · | · | 0.7 | -8.5 | 82.4*
CCNC(=O)[C@H]1[C@H](CO)[C@H]2Cn3c(ccc(-c4ccc(F)cc4)c3=O)[C@H]2N1C | · | · | 1.4 | · | · | ·
C[C@@H]1CN([C@H](C)CO)S(=O)(=O)c2ccc(C#CC(C)(C)O)cc2O[C@H]1CN(C)Cc1ccccc1 | -6.8 | 1.6 | -9.0 | -3.8 | -13.0 | -113.1
O=C(COC(=O)c1cccc(S(=O)(=O)Nc2ccc(F)cc2)c1)NCCN1C(=O)CSC1=O | -3.9 | 16.7* | 5.6 | 1.9 | · | 5.0
O=C(N[C@H]1CC[C@@H](CCNS(=O)(=O)c2ccc(F)cc2)O[C@@H]1CO)C1CCC1 | 10.5 | 17.7* | 0.1 | -3.0 | -4.1 | -0.1
COc1ccc(CN2CCN(c3nc4ccccc4s3)CC2)cc1 | -5.9 | -8.6 | -1.8 | -0.2 | 9.7 | 6.6
C[C@@H]1CN([C@H](C)CO)C(=O)c2cc(/C=C/c3ccccc3)cnc2O[C@H]1CN(C)S(=O)(=O)c1cccs1 | 4.6 | -1.5 | -1.9 | 2.7 | 2.9 | -20.3
CC(C)NC(=O)N(C)C[C@H]1Oc2cc(C#C[C@@H](C)O)ccc2S(=O)(=O)N([C@@H](C)CO)C[C@@H]1C | -3.3 | 3.8 | 3.8 | 38.7 | 21.2 | 4.5
Cc1cc(C)c(NC(=O)C2CCC(=O)N2)c(C)c1 (stereo not drawn) | -3.8 | -1.2 | 11.6 | 735.4* | -4.5 | -2.9
CN(C)C(CNc1ncnc2sc3c(c12)CCCCC3)c1ccco1 (stereo not drawn) | -6.2 | -0.3 | -38.3* | · | -1.0 | ·
C[C@@H]1CN([C@H](C)CO)S(=O)(=O)c2ccc(-c3cncnc3)cc2O[C@H]1CN(C)Cc1ccncc1 | 5.7 | 17.1* | -1.8 | -1.3 | 10.2 | -12.2
C/C(=N\NC(=O)C1CC1c1ccccc1)c1cccc([N+](=O)[O-])c1 (stereo not drawn) | · | · | · | -0.4 | 8.5 | -19.7
Cn1cnnc1SCC(=O)Nc1ccc2nc(SCc3ccccc3F)sc2c1 | -6.6 | -0.8 | -23.2* | -4.5 | -11.7 | 13.2
O=C(C[C@@H]1CC[C@@H](NC(=O)C2CC2)[C@@H](CO)O1)NCCCN1CCOCC1 | -9.1 | 3.1 | -2.4 | 10.1 | 3.3 | 2.7
C[C@@H]1CN([C@H](C)CO)C(=O)c2cc(NS(=O)(=O)c3ccc(Cl)cc3)ccc2O[C@@H](C)CCCCO[C@@H]1CN(C)C(=O)NC1CCCCC1 | 0.7 | 0.5 | 3.3 | 4.6 | 0.0 | ·
Oc1ccc(CN2CCCCC2)c2cccnc12 | -7.0 | 0.5 | -6.8 | 1.1 | 25.1 | -56.4
CCOC(=O)c1ccc(NC(=O)c2ccco2)cc1 | 0.8 | 16.8* | -2.8 | -4.6 | -1.5 | -16.2
N#Cc1cccc(C#N)c1N1CCC(C#N)CC1 | 4.2 | 23.6* | 6.5 | · | -8.2 | ·
CCCC#Cc1cnc2c(c1)C(=O)N([C@H](C)CO)C[C@@H](C)[C@@H](CN(C)C(=O)Cc1ccncc1)O2 | -10.2 | -5.6 | 4.1 | -4.1 | -1.0 | -0.9
Cc1cccc(OC(=O)Nc2ccc(C(=O)O)c(O)c2)c1 | -11.5 | 34.7* | -2.8 | -1.5 | · | 20.3
Cc1ccc(C(=O)COC(=O)c2ccc3c(c2)C(=O)N(c2cccc4ncccc24)C3=O)cc1 | 6.9 | 18.4* | 9.7 | · | · | ·
Cc1noc(C)c1NC(=O)N(C)C[C@@H]1Oc2ccc(NC(=O)C3CC3)cc2CC(=O)N([C@H](C)CO)C[C@@H]1C | -5.7 | 3.7 | 4.0 | 107.2* | 9.6 | 8.4
C[C@H](NC(=O)C[C@@H]1C[C@H]2c3cc(N(C)C)ccc3O[C@H]2[C@@H](CO)O1)c1ccccc1 | -1.5 | -5.8 | 1.4 | 1.7 | -1.6 | 2.1
SMILES | S100A4 MyoIIA | SIRT5 inh | rRNA inh HTS | Cneo AK release | PGC1a acetyl inh | C2C12 statin
CCCNC(=O)C[C@H]1C[C@@H]2c3cc(N(C)C)ccc3O[C@@H]2[C@H](CO)O1 | 6.8 | -3.5 | 4.7 | -3.1 | 12.7 | -0.8
CCCC(=O)Nc1ccc2c(c1)OC[C@H](C)N(C(=O)c1ccncc1)C[C@H](C)[C@@H](OC)CN(C)C2=O | 5.6 | · | 2.2 | · | -6.5 | ·
COc1ccc(Br)c(-c2nnc(CS(=O)(=O)c3ccccc3)o2)c1 | -3.4 | · | -4.6 | 0.7 | 5.4 | 3.2
Cc1cccc(OCCN2C(=O)C(=O)c3cc(C)ccc32)c1 | 3.1 | 1.6 | -45.5 | 1.3 | 4.7 | -8.5
COc1ccc(NC(=O)C2CCCCN2N)cc1OC (stereo not drawn) | · | · | · | -0.8 | 1.1 | ·
COc1ccc(C(=O)Nc2ccc3c(c2)OC[C@H](C)N(C(C)=O)C[C@H](C)[C@H](OC)CN(C)C3=O)cc1 | 6.1 | 1.2 | -1.0 | -3.3 | -7.3 | -5.4
COc1ccc2c(-c3ccccc3)cc(SCC(=O)N(C)C)nc2c1 | -23.1 | · | -48.8* | · | -21.2 | ·
COc1ccc([C@H]2CC=CC[C@H](C)Oc3ccccc3C(=O)N(C)[C@H](C)C(=O)N2)c(OC)c1 (mixture of isomers) | · | · | -1.0 | · | · | ·
COc1ccc(-c2nc3ccccc3nc2-c2ccccc2)cc1OC | 4.2 | 16.9* | -26.1 | -0.8 | 4.1 | -9.5
C[C@H]1CN([C@@H](C)CO)S(=O)(=O)c2ccc(C#CC(C)(C)O)cc2O[C@H]1CN(C)Cc1ccccc1 | 12.3 | -4.4 | 3.0 | 5.3 | -11.6 | -14.9
Nc1c(C=C2C=CC(=O)C=C2)c(=O)nc2snc(SCc3ccccc3)n12 | -1.3 | 3.0 | -21.4 | -3.9 | 2.0 | -3.5
C[C@H](CO)N1C[C@H](C)[C@H](CN(C)C(=O)c2cccc(F)c2)Oc2cc(-c3ccncc3)ccc2S1(=O)=O | -8.4 | -5.8 | -8.2 | -18.2 | -1.2 | -9.3
CCc1ccc(CN(C(=O)c2oc3ccccc3c2C)C2CCS(=O)(=O)C2)cc1 (stereo not drawn) | 7.2 | -3.2 | -3.6 | 4.1 | -13.6 | -5.3
C#CCOc1c(Br)cc(/C=N\NC(=O)CN2CCOCC2)cc1OCC | · | · | · | -2.0 | -2.0 | 103.3*

Screens deposited in PubChem by Broad Institute.
